Results on 5 compounds are retold here after ChEMBL document CHEMBL1135931, “Rational design, synthesis, and biological activity of novel conformationally restricted vitamin D analogues, (22R)- and (22S)-22-ethyl-1,25-dihydroxy-23,24-didehydro-24a,24b-dihomo-20-epivitamin D(3)” (2002).

One experiment relates to C3H 10T1/2. Description: Cells were harvested and were assayed for luciferase and -galactosidase activities (Transcriptional activity). Type of experiment: functional, Mus musculus. The essentials:
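10T1/2 cells in DMEM with 10% charcoal-stripped FBS, 37 °C, 5% CO2; calcium-phosphate transfection 12 h with SPP×3-TK-LUC reporter, pCMX-β-GAL internal control, pUC18 carrier. Ligand 10^-11 to 10^-7 M for 48 h; luciferase normalized to β-galactosidase, duplicate points. Relative activity taken at ED50, as percent of 1,25-(OH)2D3.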

The test system of another experiment is HL-60. Put plainly: Differentiation activity of human promyelocytic leukemia cells (HL-60) determined by an NBT reduction assay method. In kind it is functional.
Another experiment has as its system Rattus norvegicus. Description: Calcemic activity (in vivo bone calcium mobilization) was measured by the rise in serum calcium in vitamin D and Ca deficient rats by colorimetric assay. Type of experiment: functional. Details: concentration or dose not given beside the values. In outline: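 Weanling male rats on vitamin D-deficient low-calcium diet (0.03% Ca, 0.6% P) for 3 weeks; single intravenous dose of 1 μg analogue in ethanol (50 μL) or vehicle alone. Serum calcium read colorimetrically (o-cresolphthalein complexone) at 0, 6, 12, 24 and 48 h post-dose; activity expressed as percent of 1,25-(OH)2D3.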

Experiment [1] addresses T1, Vitamin D3 receptor (Bos taurus) (UniProt Q28037).
T1 sequence (whole entry): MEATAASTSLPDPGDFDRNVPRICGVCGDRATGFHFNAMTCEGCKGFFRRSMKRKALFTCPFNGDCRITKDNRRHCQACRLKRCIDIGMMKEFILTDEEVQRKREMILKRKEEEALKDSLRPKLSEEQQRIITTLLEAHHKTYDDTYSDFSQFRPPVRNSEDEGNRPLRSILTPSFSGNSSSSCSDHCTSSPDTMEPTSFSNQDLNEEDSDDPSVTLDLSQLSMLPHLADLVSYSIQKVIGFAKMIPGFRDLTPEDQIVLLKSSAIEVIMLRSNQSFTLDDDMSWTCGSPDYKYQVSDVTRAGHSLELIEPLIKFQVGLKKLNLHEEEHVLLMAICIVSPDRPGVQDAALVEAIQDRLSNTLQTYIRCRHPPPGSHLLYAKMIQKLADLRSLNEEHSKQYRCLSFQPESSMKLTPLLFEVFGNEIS
Put plainly: Relative affinity for bovine thymus Vitamin D3 receptor (VDR). In outline:
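Bovine thymus VDR in 0.05 M phosphate pH 7.4, 0.3 M KCl, 5 mM DTT; incubated with 0.1 nM [3H]-1,25-(OH)2D3 plus graded analogue, 19 h at 4 °C. Dextran-coated charcoal separation 20 min at 4 °C, centrifuge 1000g 10 min, supernatant counted; duplicate. Relative affinity at 50% displacement, as percent of 1,25-(OH)2D3.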

In the case of `C=C1/C(=C\C=C2/CCC[C@]3(C)[C@@H]([C@@H](C)[C@@H](/C=C/CCC(C)(C)O)CC)CC[C@@H]23)C[C@@H](O)C[C@@H]1O`, the Activity in the experiment on C3H 10T1/2 is 2500%; in the experiment with HL-60, 9800%; in the experiment on Rattus norvegicus it was 140%; in experiment [1] it was 14%.
The like results for `C=C1/C(=C\C=C2/CCC[C@]3(C)[C@@H]([C@@H](C)[C@@H](C)CCC(C)(C)O)CC[C@@H]23)C[C@@H](O)C[C@@H]1O` were, in that order, 3%, 8%, 5% and 0.4%.
On to `C=C1/C(=C\C=C2/CCC[C@]3(C)[C@@H]([C@@H](C)[C@H](C)CCC(C)(C)O)CC[C@@H]23)C[C@@H](O)C[C@@H]1O`, for which the Activity with C3H 10T1/2 was 10000%; with HL-60, 12000%; in the experiment with Rattus norvegicus it was 220%; in experiment [1] it was 1100%.
Consider `C=C1/C(=C\C=C2/CCC[C@]3(C)[C@@H]([C@@H](C)[C@H](/C=C/CCC(C)(C)O)CC)CC[C@@H]23)C[C@@H](O)C[C@@H]1O`, for which the Activity is 33% in the experiment with C3H 10T1/2, 77% with HL-60, 38% in the experiment with Rattus norvegicus and 0.2% in experiment [1].
Taken in the same sequence, the figures for `C=C1/C(=C\C=C2/CCC[C@]3(C)[C@@H]([C@H](C)CCCC(C)(C)O)CC[C@@H]23)C[C@@H](O)C[C@@H]1O` [CALCITRIOL] were 100%, 100%, 100% and 100%.
